# Measurements reported in publication PMC4711262 (Journal of thrombosis and haemostasis : JTH, 2011).
# Residues, ends and D or L forms follow the SMILES beside them. *: point of attachment. AMC = Cc1cc(=O)oc2cc(N*)ccc12; Cbz = O=C(OCc1ccccc1)*
# Columns and labels:
# DPPIV [1] = target: T1, DPPIV (Homo sapiens, UniProt P27487); settings: cited from earlier work
# [2] = pH 7.8; cited from earlier work
# POP [3] = target: T2, POP (Homo sapiens, UniProt P48147); assay: Enzyme assay with fluorogenic substrate, POP; assay type: biochemical; settings: 100 nM inhibitor; in buffer
# T2 sequence (P48147 1-710): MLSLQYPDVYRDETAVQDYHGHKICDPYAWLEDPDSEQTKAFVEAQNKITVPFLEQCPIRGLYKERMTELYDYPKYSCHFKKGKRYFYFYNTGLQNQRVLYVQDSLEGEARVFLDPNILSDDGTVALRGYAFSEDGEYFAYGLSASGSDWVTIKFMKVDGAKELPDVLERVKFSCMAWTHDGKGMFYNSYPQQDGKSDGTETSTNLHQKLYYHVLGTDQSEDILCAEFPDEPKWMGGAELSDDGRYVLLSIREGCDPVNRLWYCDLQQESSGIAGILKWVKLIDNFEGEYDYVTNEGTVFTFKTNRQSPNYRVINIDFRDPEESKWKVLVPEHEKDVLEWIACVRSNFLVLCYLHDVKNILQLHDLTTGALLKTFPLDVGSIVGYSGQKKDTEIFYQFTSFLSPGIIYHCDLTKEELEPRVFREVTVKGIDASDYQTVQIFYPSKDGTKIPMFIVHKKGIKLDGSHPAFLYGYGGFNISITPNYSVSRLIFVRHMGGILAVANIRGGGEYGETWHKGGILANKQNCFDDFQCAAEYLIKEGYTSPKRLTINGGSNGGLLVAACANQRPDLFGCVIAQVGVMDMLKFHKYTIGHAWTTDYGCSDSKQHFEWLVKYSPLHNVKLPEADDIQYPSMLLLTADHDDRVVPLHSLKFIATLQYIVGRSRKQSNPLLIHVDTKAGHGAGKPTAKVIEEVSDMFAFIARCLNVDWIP
# APCE and POP = assay type: biochemical, human; settings: non-POP-supplemented plasma; 10 μM inhibitor; 100 μM substrate
# Summary of the method: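 Pooled plasma from four donors, with or without 0.05 μg added POP, was assayed with 10 μM inhibitor or no inhibitor. Cleavage was compared with uninhibited plasma. Values are mean ± SD of three experiments.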
# DPPIV [4] = target: T1, DPPIV; assay: Enzyme assay with fluorogenic substrate, DPPIV; assay type: biochemical
# APCE/FAP = target: T3, APCE/FAP (Homo sapiens, UniProt Q12884); assay: Enzyme assay with fluorogenic substrate, APCE/FAP; assay type: biochemical; settings: 10 μM inhibitor
# T3 sequence (Q12884 24-760 limits assumed): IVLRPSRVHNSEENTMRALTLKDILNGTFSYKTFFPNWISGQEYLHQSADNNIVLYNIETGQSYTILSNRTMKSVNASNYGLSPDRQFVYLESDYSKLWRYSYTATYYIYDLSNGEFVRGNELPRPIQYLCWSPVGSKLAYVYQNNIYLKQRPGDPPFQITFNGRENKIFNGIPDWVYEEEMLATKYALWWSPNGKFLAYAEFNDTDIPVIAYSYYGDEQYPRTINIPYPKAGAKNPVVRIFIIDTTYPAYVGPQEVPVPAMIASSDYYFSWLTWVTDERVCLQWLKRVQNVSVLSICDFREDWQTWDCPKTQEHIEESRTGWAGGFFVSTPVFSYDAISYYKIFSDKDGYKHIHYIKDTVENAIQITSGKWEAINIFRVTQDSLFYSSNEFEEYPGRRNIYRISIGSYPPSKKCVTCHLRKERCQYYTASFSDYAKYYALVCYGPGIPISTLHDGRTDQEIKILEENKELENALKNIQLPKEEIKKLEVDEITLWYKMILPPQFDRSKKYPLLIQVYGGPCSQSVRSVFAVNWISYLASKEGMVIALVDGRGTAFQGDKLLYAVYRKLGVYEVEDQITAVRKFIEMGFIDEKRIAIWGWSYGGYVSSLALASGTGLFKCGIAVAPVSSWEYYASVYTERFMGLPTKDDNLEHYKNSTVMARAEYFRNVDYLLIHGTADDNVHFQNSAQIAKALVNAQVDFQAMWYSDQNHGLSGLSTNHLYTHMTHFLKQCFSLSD
# POP [5] = target: T2, POP; settings: cited from earlier work
# T1 sequence (P27487 whole entry, species assumed): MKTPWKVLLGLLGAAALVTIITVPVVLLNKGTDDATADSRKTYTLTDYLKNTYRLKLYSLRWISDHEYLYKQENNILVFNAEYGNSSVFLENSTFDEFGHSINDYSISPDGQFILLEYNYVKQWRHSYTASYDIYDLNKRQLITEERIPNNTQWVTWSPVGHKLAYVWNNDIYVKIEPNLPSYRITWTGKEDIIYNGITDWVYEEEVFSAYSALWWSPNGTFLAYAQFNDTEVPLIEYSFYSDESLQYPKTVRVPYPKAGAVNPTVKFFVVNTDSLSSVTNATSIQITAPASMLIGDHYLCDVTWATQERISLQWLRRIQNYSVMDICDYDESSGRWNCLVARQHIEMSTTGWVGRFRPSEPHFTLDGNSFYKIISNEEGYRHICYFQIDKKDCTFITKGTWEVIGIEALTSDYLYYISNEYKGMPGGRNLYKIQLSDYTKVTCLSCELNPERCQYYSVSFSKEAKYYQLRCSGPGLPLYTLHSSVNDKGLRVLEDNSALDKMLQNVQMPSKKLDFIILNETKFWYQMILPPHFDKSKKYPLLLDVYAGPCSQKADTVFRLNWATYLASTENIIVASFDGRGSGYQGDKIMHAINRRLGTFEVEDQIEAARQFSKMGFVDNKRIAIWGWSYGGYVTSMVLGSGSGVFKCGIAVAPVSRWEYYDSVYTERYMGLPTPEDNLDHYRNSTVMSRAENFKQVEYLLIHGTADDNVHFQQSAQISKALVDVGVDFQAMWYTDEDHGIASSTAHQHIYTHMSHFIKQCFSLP
compound,measurement,setting,value
"Cc1cc(=O)oc2cc(NC(=O)[C@@H]3CCCN3C(=O)CNC(=O)OCc3ccccc3)ccc12 [Z-GP-AMC, benzyloxycarbonyl (Z)-GP-AMC] (Cbz-Gly-Pro-{AMC})",cleavage by DPPIV,DPPIV [1],not cleaved
CC(C)[C@H](N)C(=O)N1CCC[C@H]1B(O)O [Val-boroPro],stability of inhibitory activity in aqueous media,[2],rapidly loses inhibitory activity
acetyl-KLR-L-boroPro,inhibition of POP,POP [3],total inhibition
same,inhibition of MEPLGRQLTSGP-AMC cleavage in plasma,APCE and POP,not inhibited
same,inhibitory activity towards DPPIV,DPPIV [4]; 10 μM inhibitor,no inhibitory activity
same,inhibitory activity towards APCE/FAP,APCE/FAP,no inhibitory activity
"CC(=O)N[C@@H](CCCNC(=N)N)C(=O)NCC(=O)NCC(=O)N1CCC[C@H]1B(O)O [Inhibitor no. 2, Ac-Arg-Gly-Gly-L-boroPro]",DPPIV selectivity,DPPIV [4]; Ki(app) (DPPIV)/Ki(app) (APCE/FAP),19
Cc1cc(=O)oc2cc(NC(=O)[C@@H]3CCCN3C(=O)CN)ccc12 [GP-AMC] (H-Gly-Pro-{AMC}),cleavage by POP,POP [5],not cleaved
